Screening results: PubChem BioAssay, The Scripps Research Institute Molecular Screening Center
PKA-R2B activ – activates the human PKA-R2B holoenzyme complex. P22694+P31323. AID 504700. actives 0.079% (n = 340,000). activation, % at 11.4 µM. PKA-R2B holoenzyme dissociation, Cy5-IP20 fluorescence polarization; R2B truncated from residue 108, S112A mutant; 0% DMSO only, 100% 113 µM cGMP;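 active = activation above a cutoff set at the mean over all compounds plus 3 SD, cut at about 18% in these data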;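 note: higher means more holoenzyme dissociation and a rise in polarization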
Target sequence (P31323 whole entry, looked up, other chains not shown, the tested form may be a part): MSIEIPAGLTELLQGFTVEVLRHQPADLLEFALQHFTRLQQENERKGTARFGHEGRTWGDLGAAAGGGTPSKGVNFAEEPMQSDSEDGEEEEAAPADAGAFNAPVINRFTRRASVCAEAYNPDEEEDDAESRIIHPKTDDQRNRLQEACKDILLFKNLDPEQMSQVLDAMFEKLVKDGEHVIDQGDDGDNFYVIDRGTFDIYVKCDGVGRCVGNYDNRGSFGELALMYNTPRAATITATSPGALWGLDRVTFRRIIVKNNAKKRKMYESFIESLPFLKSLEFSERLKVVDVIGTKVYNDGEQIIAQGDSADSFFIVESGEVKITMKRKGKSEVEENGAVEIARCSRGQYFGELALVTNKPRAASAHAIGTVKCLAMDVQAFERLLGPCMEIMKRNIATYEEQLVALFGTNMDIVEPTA
PKA-R1A activ – PKA-R1A complex activation. P00514+P68181. PKA-R1A dissociation, Cy5-IP20 fluorescence polarization; scaled: DMSO 0%, 113 µM cGMP 100%. activation, % at 11.4 µM. actives 0.083% (n = 340,000). AID 504707;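 active = percent activation above the mean of all tested compounds plus 3 SD, cut at about 19% in these data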;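 note: higher means more PKAc released from R1A so a rise in polarization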
IMP-1 inh – blocks Pseudomonas aeruginosa IMP-1 metallo-beta-lactamase; actives 0.45% (n = 290,000); inhibition, % at 5.6 µM; purified IMP-1, nitrocefin hydrolysis, epi-absorbance fluorescence;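 active = inhibition above the mean plus 3 SD of all compounds in the same screening run, cut at about 4.5% in these data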;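 note: 0% = IMP-1 with DMSO and 100% = DMSO wells lacking enzyme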
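System: purified recombinant IMP-1 beta-lactamase. Medium: Zinc- and detergent-supplemented HEPES buffer, pH 7.1. Compound: one 5.6 µM dose […]. Schedule: 15 min preincubation plus 25 min reaction at 25 °C. Technique: Epi-absorbance fluorescence, 480 nm excitation, 530 nm emission.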
bovine MsrA act – bovine methionine sulfoxide reductase A activation; purified bovine MsrA, absorbance read-out; actives 0.3% (n = 360,000); AID 602163; activation, % at 10.6 µM; in the data active = activation above about 7.5%;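 note: 0% = vehicle and 100% = reference activator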
MsrA inhibitor – inhibits bovine methionine sulfoxide reductase A | AID 651718 | actives 0.75% (n = 360,000) | purified bovine MsrA, absorbance read-out | inhibition, % at 15.5 µM; in the data active = inhibition above about 4.5%;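 note: 0% = vehicle wells with enzyme and 100% = reference inhibitor wells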
VIM-2 inh – inhibitors of Pseudomonas aeruginosa VIM-2 metallo-beta-lactamase; inhibition, % at 5.6 µM; AID 1527; purified VIM-2, nitrocefin hydrolysis, epi-absorbance fluorescence; actives 0.89% (n = 290,000);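 active = inhibition above the mean of all tested compounds plus 3 SD, cutoff set per screening run, cut at about 7.5% in these data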;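 note: red hydrolysis product quenches plate fluorescence so inhibitors raise well fluorescence; 0% = enzyme with DMSO and 100% = DMSO without enzyme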
* hit, by the source's call; · = not tested or not shown. A selection: hits, their analogues and other compounds. The true share with any hit is near 2.1%.

SMILES	PKA-R2B activ	PKA-R1A activ	IMP-1 inh	bovine MsrA act	MsrA inhibitor	VIM-2 inh
CCOC(=O)COc1c(OC)cc(Cl)cc1C1Nc2ccccc2C(=O)N1c1cccc(C)c1 (stereo unspecified)	-10.2	-14.6	5.6*	-1.8	1.6	-3.4
COc1cccc2c1CCC1=CC(=O)CCC12C (stereo unspecified)	-10.7	-1.8	·	-10.5	0.9	·
COC(=O)CSc1nnc(-c2ccco2)n1-c1ccc(C)cc1	-7.6	8.2	6.0*	-8.7	-0.1	0.4
CC(Oc1ccc2c3c(c(=O)oc2c1)CCC3)C(=O)NCc1cccnc1 (stereo unspecified)	-4.7	0.4	-1.6	-3.9	2.5	9.6*
CCOC(=O)COc1ccc2c3c(c(=O)oc2c1C)CCC3	-12.5	-0.8	-1.1	-3.3	-0.7	8.1*
Oc1c(Br)cc(Br)cc1CNc1cnc2ccccc2c1	10.9	-1.1	14.2*	-6.7	1.6	3.1
Cc1nc(SCC(=O)c2ccccc2)c(C#N)c(-c2ccco2)c1C(=O)NCc1ccco1	-6.3	-16.0	5.0*	-1.9	1.5	6.4
CC1OC(CC(=O)O)CC2=C1C(=O)c1c(O)cccc1C2=O (stereo unspecified)	-9.4	-0.8	·	66.9*	9.9*	·
CCN(CC(=O)NCc1ccc(F)cc1)C(=O)/C=C/c1cc(OC)ccc1OC	2.6	-4.1	-2.9	-7.3	0.2	-1.5
COc1cc(OC)cc(-c2n[nH]c(=S)n2-c2ccc3c(c2)OCCO3)c1	-7.4	1.1	-4.7	-9.4	0.3	8.1*
O=C(Cn1cc(COc2ccc(Br)cc2[N+](=O)[O-])nn1)c1ccc(O)cc1	4.5	-4.3	·	-4.8	4.6*	·
CCOC(=O)C(OC(=O)c1sc(=S)n(C)c1C)C(C)=O (stereo unspecified)	6.2	-1.8	2.2	-3.3	2.3	9.2*
COc1ccccc1S(=O)(=O)N(C)C[C@H]1OCc2cn(nn2)CCCC(=O)N([C@H](C)CO)C[C@@H]1C	10.3	-5.3	·	-2.4	0.4	·
COc1cc2[nH]c(=O)n(C3CCCCC3)c(=O)c2cc1OC	-9.6	-9.1	-3.1	-1.3	2.2	-1.4
CCOC(=O)COc1c(OC)cc(Cl)cc1C1Nc2ccccc2C(=O)N1c1ccccc1 (stereo unspecified)	-1.7	-0.4	2.0	-2.3	0.0	-4.5
Cc1cc(N/N=C/c2ccc(O)cc2)c2cccc(C)c2n1	-1.9	2.5	-1.0	-1.8	1.4	11.8*
CCOC(=O)c1nnn(-c2nonc2N)c1CSc1ccccn1	11.8	-6.9	-2.8	8.0*	-0.9	-1.3
O=C(NCC1CCCO1)C1CCCN(S(=O)(=O)c2cccc(C(F)(F)F)c2)C1 (stereo unspecified)	-0.9	-0.1	4.6*	-3.6	0.6	0.7
c1ccc2c(c1)Cc1cc3ccccc3nc1-2	-8.8	0.2	-2.7	-8.6	2.3	6.8
CN(C)c1ccc(/C=N/N(CCC#N)C2=NS(=O)(=O)c3ccccc32)cc1	5.6	-1.3	-2.4	0.0	-0.4	9.1*
CC(C)(C)c1cc(CNC2CS(=O)(=O)C[C@@H]2O)cc(C(C)(C)C)c1O (stereo partly specified)	-4.2	-3.0	7.3*	-7.5	-2.4	-0.5
Oc1ccc(-c2c(C3=CCCCC3)sc3ccccc23)cc1	-5.2	-2.0	5.1*	-0.2	0.1	0.0
O=C(N/C(=C\c1cccc([N+](=O)[O-])c1)C(=O)N1CCOCC1)c1ccco1	4.2	1.5	-3.9	-0.5	-0.5	-2.1
O[C@@H]1CN(C2CCN(Cc3ccccc3)CC2)CC[C@H]1N1CCCCCC1	2.6	-6.3	·	-0.4	0.4	·
COc1ccccc1N(CC(=O)NCc1ccccc1)S(=O)(=O)c1cccs1	9.6	-1.9	·	0.8	0.9	·
SMILES	PKA-R2B activ	PKA-R1A activ	IMP-1 inh	bovine MsrA act	MsrA inhibitor	VIM-2 inh
COc1ccccc1NC(=O)C1=C(C)NC(SCC(=O)c2ccc(C)cc2)=C(C#N)C1c1ccco1 (stereo unspecified)	·	·	4.5*	·	1.2	-2.8
O=C(O)CCN1C(=O)/C(=C2\C(=O)N(Cc3ccc(F)cc3)c3ccccc32)SC1=S	2.4	8.9	51.0*	0.2	-0.4	-0.6
COc1ccc(-c2nc(SC(C)C(=O)NC3CC3)n[nH]2)cc1 (stereo unspecified)	2.8	-3.8	·	1.1	-0.2	·
CC(C)(C)c1cc(-c2n[nH]c(=S)n2-c2ccc(Cl)cc2)n[nH]1	-3.2	0.9	-4.1	2.1	1.1	2.9
Cc1cc(C(=O)COC(=O)C2=NNC(=O)CC2)c(C)n1-c1ccc(OC(F)F)cc1	0.0	-9.1	-4.9	1.6	-0.6	-6.1
Cn1c(=O)c(N)c2c3c(c(Br)ccc31)C(=O)c1ccccc1-2	-9.3	-12.2	-0.3	2.8	1.0	8.4*
C#Cc1ccc(NC(=O)C2(C)CCN2C(=O)CC(c2ccccc2)c2ccccc2)cc1 (stereo unspecified)	·	·	·	-0.7	1.0	·
O=C(CSc1ccc(-c2nc3ccccc3[nH]2)cn1)Nc1ccc(S(=O)(=O)N2CCCC2)cc1	-4.2	-1.9	-3.0	-4.3	2.6	-1.4
CS(=O)(=O)Nc1ccc(-c2n[nH]c(=S)n2-c2ccccc2)cc1	-5.1	1.2	-3.0	-4.9	-0.9	8.2*
COC(=O)c1ccc(NC(=S)Nc2ccc3ccccc3c2)cc1	-6.2	-10.2	5.2*	-0.3	-1.1	1.9
CCCCCCCCN1C(=O)[C@@H](CC(=O)N2CCN(C(=O)c3ccco3)CC2)C[C@@]2(C(=O)OC)C1=C[C@H](C1CCCC1)O[C@@H]2C	·	·	·	·	-0.5	·
CCNc1ccc(S(N)(=O)=O)cc1[N+](=O)[O-]	1.0	0.4	-1.7	-3.2	2.6	-1.5
CCCCNC(=O)CS(=O)Cc1nc(-c2cccs2)oc1C (stereo unspecified)	4.7	-10.3	6.1*	0.1	-0.5	-1.1
Cc1cnc(C(=O)OCC(=O)N(C(C)C)C(C)C)cn1	4.7	2.2	5.4*	-3.6	-0.3	0.3
Cn1nc(-c2ccc(OCC(=O)NCC3CCCO3)cc2)c2ccccc2c1=O (stereo unspecified)	7.7	-15.8	-3.3	-0.4	0.4	11.4*
CCCOc1ccc(C(=O)CCC(=O)OCC(=O)Nc2cccc(S(N)(=O)=O)c2)cc1	4.9	0.0	·	-0.3	-1.3	·
CN(/N=C/c1ccncc1)C1=NS(=O)(=O)c2ccccc21	-11.0	-6.2	-2.6	-2.8	2.8	9.9*
CC(Oc1ccc2c3c(c(=O)oc2c1)CCCC3)C(=O)NCC(O)c1ccccc1 (stereo unspecified)	-5.2	-7.7	-1.3	-2.8	-0.1	4.7
CN(C)c1nc(N(C)C)nc(N(C#N)CN2C(=O)c3ccccc3S2(=O)=O)n1	-2.0	-6.5	0.7	-2.7	1.5	5.2
[O-]/C(=C(\C(=S)NCc1ccco1)[n+]1ccccc1)c1ccccc1Br	-4.0	-3.2	4.8*	-9.9	1.9	-0.2
